Laboratory results reported in ChEMBL document CHEMBL4038284, “Synthesis of novel quinoline-based 4,5-dihydro-1H-pyrazoles as potential anticancer, antifungal, antibacterial and antiprotozoal agents” (Eur J Med Chem, 2017).
In brackets after ≈: the same amount, converted by molar mass. Activity calls are given as the source filed them. No cut-off for these calls is given here.

Tests used:
NCI-H522 = test: Growth inhibition of human NCI-H522 cells at 10 uM incubated for 48 hrs by sulforhodamine B assay; type: functional, cell-based
Summary of the method: (§1)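 NCI 60-line panel, single 10 μM dose. Cells were grown in RPMI-1640 with 5% FBS and 2 mM L-glutamine and pre-incubated 24 h before compound addition (DMSO stock). Exposure was 48 h at 37 °C, 5% CO2. Cells were fixed with cold TCA (10% final), stained with 0.4% SRB, bound dye dissolved in 10 mM Tris base, A515 read. Growth was taken relative to time-zero and untreated control plates.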

TK-10 = test: Growth inhibition of human TK10 cells at 10 uM incubated for 48 hrs by sulforhodamine B assay; type: functional, cell-based
Summary of the method: (§2)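 NCI-60 single-dose screen at 10 µM for 48 h. Cells were grown in RPMI-1640 with 5% FBS and 2 mM L-glutamine and preincubated 24 h before compound. Time-zero plates were TCA-fixed at compound addition. After exposure, cells were TCA-fixed, stained with SRB and read at 515 nm. Percentage growth was calculated against time-zero and untreated-control absorbances.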

Cryptococcus neoformans [1] = test: Growth inhibition of Cryptococcus neoformans ATCC 32264 at 62.5 ug/ml incubated for 48 hrs under dark condition by broth microdilution method relative to control; type: functional; conditions: ATCC 32264, 48 h, read-out: GI
Summary of the method: (§3)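 CLSI M27-A3 broth microdilution in RPMI-1640, DMSO ≤1%. Inoculum 1-5 × 10^3 CFU/mL. Incubated 48 h at 30 °C, dark. % inhibition = 100 − (OD405 test − sterility control)/(OD405 growth control − sterility control), with growth and sterility control wells. Triplicate.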

OVCAR-3 = test: Growth inhibition of human OVCAR3 cells at 10 uM incubated for 48 hrs by sulforhodamine B assay; type: functional, cell-based; summary of the method: as §1
MCF7 = test: Growth inhibition of human MCF7 cells at 10 uM incubated for 48 hrs by sulforhodamine B assay; type: functional, cell-based; summary of the method: as §1
LOX IMVI = test: Growth inhibition of human LOXIMVI cells at 10 uM incubated for 48 hrs by sulforhodamine B assay; type: functional, cell-based; summary of the method: as §1
SF-295 = test: Growth inhibition of human SF295 cells at 10 uM incubated for 48 hrs by sulforhodamine B assay; type: functional, cell-based; summary of the method: as §1
Cryptococcus neoformans [2] = test: Growth inhibition of Cryptococcus neoformans ATCC 32264 at 125 ug/ml incubated for 48 hrs under dark condition by broth microdilution method relative to control; type: functional; conditions: ATCC 32264, 48 h, read-out: GI; summary of the method: as §3
NCI-H23 = test: Growth inhibition of human NCI-H23 cells at 10 uM incubated for 48 hrs by sulforhodamine B assay; type: functional, cell-based; summary of the method: as §1
SK-MEL-5 = test: Growth inhibition of human SK-MEL-5 cells at 10 uM incubated for 48 hrs by sulforhodamine B assay; type: functional, cell-based; summary of the method: as §2
U-937 = test: Cytotoxicity against human U937 cells after 72 hrs by MTT assay; type: cell-based; conditions: u-937, 72 h
Summary of the method: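 Exponentially growing U-937 at 1 × 10^5 cells/mL in RPMI-1640 with 10% FBS were exposed to 200, 50, 12.5 and 3.125 µg/mL for 72 h at 37 °C, 5% CO2. MTT for 3 h, stopped with isopropanol/SDS, formazan read at 570 nm, blank-corrected. LC50 by Probit from % viability against untreated cells. Triplicate, at least two independent experiments.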

Cryptococcus neoformans [3] = test: Growth inhibition of Cryptococcus neoformans ATCC 32264 at 7.8 ug/ml incubated for 48 hrs under dark condition by broth microdilution method relative to control; type: functional; conditions: ATCC 32264, 48 h, read-out: GI; summary of the method: as §3
Leishmania panamensis = test: Antileshmanial activity against EpiR/GFP fused Leishmania panamensis MHOM/CO/87/UA140 intracellular amastigotes infected in human […] cells after 72 hrs by flow cytometric method; type: functional, cell-based; conditions: MHOM/CO/87/UA140, 72 h
Summary of the method: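 PMA-treated U-937 cells (3 × 10^5 cells/mL) infected with stationary-phase GFP L. panamensis promastigotes (15:1), 3 h at 34 °C, then washed. After 24 h, compounds added at 50, 12.5, 3.125 and 0.78 µg/mL for 72 h at 37 °C. EC50 by Probit; triplicate, two experiments.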

ACHN = test: Growth inhibition of human ACHN cells at 10 uM incubated for 48 hrs by sulforhodamine B assay; type: functional, cell-based
Summary of the method: (§4)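 NCI 60-cell-line screen at a single 10 µM dose. Cells in RPMI-1640 with 5% FBS and 2 mM L-glutamine, pre-incubated 24 h, then treated for 48 h at 37 °C. TCA fixation, sulforhodamine B staining, absorbance at 515 nm. Percentage growth calculated against time-zero and untreated controls.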

NCI/ADR-RES = test: Growth inhibition of human NCI/ADR-RES cells at 10 uM incubated for 48 hrs by sulforhodamine B assay; type: functional, cell-based; summary of the method: as §1
KM12 = test: Growth inhibition of human KM12 cells at 10 uM incubated for 48 hrs by sulforhodamine B assay; type: functional, cell-based; summary of the method: as §1
Candida albicans [4] = test: Growth inhibition of Candida albicans ATCC 10231 at 15.62 ug/ml incubated for 48 hrs under dark condition by broth microdilution method relative to control; type: functional; conditions: ATCC 10231, 48 h, read-out: GI; summary of the method: as §3
Escherichia coli = test: Antibacterial activity against Escherichia coli ATCC 25922 after 24 hrs by resazurin dye based microdilution assay; type: functional; conditions: ATCC 25922, 24 h
Summary of the method: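 MIC taken as the lowest concentration giving visible inhibition and/or by resazurin (1 mg/mL). Gentamicin was the control. Run in duplicate, repeated at least three times.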

RPMI-8226 = test: Growth inhibition of human RPMI8226 cells at 10 uM incubated for 48 hrs by sulforhodamine B assay; type: functional, cell-based; summary of the method: as §1
SNB-19 = test: Growth inhibition of human SNB19 cells at 10 uM incubated for 48 hrs by sulforhodamine B assay; type: functional, cell-based; summary of the method: as §2
SN12C = test: Growth inhibition of human SN12C cells at 10 uM incubated for 48 hrs by sulforhodamine B assay; type: functional, cell-based; summary of the method: as §2
MDA-MB-231 = test: Growth inhibition of human MDA-MB-231 cells at 10 uM incubated for 48 hrs by sulforhodamine B assay; type: functional, cell-based; summary of the method: as §1
Candida albicans [5] = test: Growth inhibition of Candida albicans ATCC 10231 at 31.25 ug/ml incubated for 48 hrs under dark condition by broth microdilution method relative to control; type: functional; conditions: ATCC 10231, 48 h, read-out: GI; summary of the method: as §3
Cryptococcus neoformans [6] = test: Antifungal activity against Cryptococcus neoformans ATCC 32264 incubated for 48 hrs under dark condition by broth microdilution method; type: functional; conditions: ATCC 32264, 48 h
Summary of the method: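 CLSI M27-A3 broth microdilution in RPMI-1640, DMSO ≤1%, compounds at 250-0.98 µg/mL final. Inoculum 1-5 × 10^3 CFU/mL. Incubated 48 h at 30 °C in a moist dark chamber, read at OD405. MIC80 and MIC50 taken from % inhibition dose-response curves (mean ± SEM, triplicate). Amphotericin B was the positive control.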

BT-549 = test: Growth inhibition of human BT549 cells at 10 uM incubated for 48 hrs by sulforhodamine B assay; type: functional, cell-based; summary of the method: as §4
UACC-62 = test: Growth inhibition of human UACC62 cells at 10 uM incubated for 48 hrs by sulforhodamine B assay; type: functional, cell-based; summary of the method: as §2

Row | SMILES | growth inhibition (GI) (NCI-H522) | growth inhibition (GI) (TK-10) | inhibition of growth at 62.5 µg/mL (Cryptococcus neoformans [1]) [%] | growth inhibition (GI) (OVCAR-3) | growth inhibition (GI) (MCF7) | growth inhibition (GI) (LOX IMVI) | growth inhibition (GI) (SF-295) | inhibition of growth at 125 µg/mL (Cryptococcus neoformans [2]) [%] | growth inhibition (GI) (NCI-H23) | growth inhibition (GI) (SK-MEL-5) | LC50 (U-937) [µg/mL] | inhibition of growth at 7.8 µg/mL (Cryptococcus neoformans [3]) [%] | EC50 (Leishmania panamensis) [µg/mL] | growth inhibition (GI) (ACHN) | growth inhibition (GI) (NCI/ADR-RES) | inhibition of growth at 15.62 µg/mL (Candida albicans [4]) [%] | MIC (Escherichia coli) [µg/mL] | inhibition of growth at 31.25 µg/mL (Candida albicans [5]) [%] | MIC50 (Cryptococcus neoformans [6]) [µg/mL] | MIC80 (Cryptococcus neoformans [6]) [µg/mL] | other results
1 | COc1ccc(C(=O)/C=C/c2cccc(Nc3ccnc4cc(Cl)ccc34)c2)cc1 | Active | Active | 13.9 | Active | Active | Active | Active | 34.4 | Active | Active | 8.1 (≈ 19.5 µM) | 2.47 | 2.65 (≈ 6.39 µM) | Active | Active | 26.8 | > 1000 | 26.9 | ≥ 250 | ≥ 250 | growth inhibition (GI) (KM12): Active; growth inhibition (GI) (RPMI-8226): Active; growth inhibition (GI) (SNB-19): Active; growth inhibition (GI) (SN12C): Active; growth inhibition (GI) (MDA-MB-231): Active; growth inhibition (GI) (BT-549): Active; growth inhibition (GI) (UACC-62): Active
2 | O=Cc1cccc(Nc2ccnc3cc(Cl)ccc23)c1 |  |  | 19.6 |  |  |  |  | 38.5 |  |  | 0.6 (≈ 2.12 µM) | 5.93 | 0.96 (≈ 3.4 µM) |  |  | 10.8 | 62.5 (≈ 221 µM) | 10.6 | 250 (≈ 884 µM) | 250 (≈ 884 µM) | 
3 | O=CN1N=C(c2ccc(Cl)cc2)CC1c1cccc(Nc2ccnc3cc(Cl)ccc23)c1 (centres undefined) | Active | Active | 59.7 | Active | Active | Active | Active | 75.7 | Active | Active | 0.6 (≈ 1.3 µM) | 39.5 | 281 (≈ 609 µM) | Active | Active | 22.7 | > 1000 | 24.5 | 31.2 (≈ 67.7 µM) | ≥ 250 | growth inhibition (GI) (KM12): Active; growth inhibition (GI) (RPMI-8226): Active; growth inhibition (GI) (SNB-19): Active; growth inhibition (GI) (SN12C): Active; growth inhibition (GI) (MDA-MB-231): Active; growth inhibition (GI) (BT-549): Active; growth inhibition (GI) (UACC-62): Active
